According to ChEMBL document CHEMBL3856209, “Novel pyrazolopyridine derivatives as potential angiogenesis inhibitors: Synthesis, biological evaluation and transcriptome-based mechanistic analysis” (Eur J Med Chem, 2016):

How the values were obtained:
Assay type in all cases: functional, Homo sapiens
HUVEC [1] = experiment: Effect on BIRC5 gene expression in serum-starved HUVEC after 6 hrs by microarray analysis relative to control
How it was run: (§1)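 Serum-starved confluent HUVEC treated with 2 μM compound or DMSO in 2.5% FBS for 6 h or 24 h; RNA hybridized to Illumina Human-HT12 arrays. Data background-corrected, vst-transformed and rsn-normalized. Differential probes called by moderated paired t-test (limma) at p < 0.05 and log2 fold change >|0.5| vs DMSO.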

HUVEC [2] = experiment: Effect on RNVU1-18 gene expression in serum-starved HUVEC after 6 hrs by microarray analysis relative to control
How it was run: (§2)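 Serum-starved confluent HUVEC (pooled from 3–5 donors, passage ≤4) were treated with 2 μM compound or vehicle in 2.5% FBS for 6 h or 24 h, and total RNA was isolated. Hybridization was on Illumina Human-HT12. Data were processed with bgAdjust, vst and rsn normalization. Changes versus DMSO were called by moderated paired t-test at p < 0.05 and |log2 fold change| > 0.5.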

HUVEC [3] = experiment: Effect on CENPA gene expression in serum-starved HUVEC after 24 hrs by microarray analysis relative to control; how it was run: as §1
HUVEC [4] = experiment: Effect on CKS1B gene expression in serum-starved HUVEC after 24 hrs by microarray analysis relative to control; how it was run: as §1
HUVEC [5] = experiment: Effect on PTTG1 gene expression in serum-starved HUVEC after 24 hrs by microarray analysis relative to control
How it was run: (§3)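 Confluent serum-starved HUVEC (primary, pooled from 3–5 donors, passage ≤4) treated with 2 μM compound or DMSO vehicle in 2.5% FBS for 6 h or 24 h. Total RNA hybridized to Illumina Human-HT12 arrays, background-corrected, vst-transformed and rsn-normalized. Differential expression versus DMSO by moderated paired t-test (p < 0.05, |log2 fold change| > 0.5).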

HUVEC [6] = experiment: Effect on RNA28S5 gene expression in serum-starved HUVEC after 24 hrs by microarray analysis relative to control; how it was run: as §2
HUVEC [7] = experiment: Effect on RNVU1-7 gene expression in serum-starved HUVEC after 24 hrs by microarray analysis relative to control; how it was run: as §3
HUVEC [8] = experiment: Effect on SPC24 gene expression in serum-starved HUVEC after 24 hrs by microarray analysis relative to control; how it was run: as §3
HUVEC [9] = experiment: Effect on UBE2C gene expression in serum-starved HUVEC after 24 hrs by microarray analysis relative to control; how it was run: as §3
HUVEC [10] = experiment: Effect on ITGA2 gene expression in serum-starved HUVEC after 6 hrs by microarray analysis relative to control
How it was run: (§4)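 Confluent, serum-starved HUVEC (pooled from 3–5 donors, passage ≤4) treated with 2 μM compound or vehicle with 2.5% FBS for 6 h or 24 h. Total RNA hybridized to Illumina Human-HT12 arrays. Data were background-corrected, vst-transformed and rsn-normalized. Hits called by moderated paired t-test versus DMSO-treated cells, p < 0.05 and log2 fold change >|0.5|.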

HUVEC [11] = experiment: Effect on AFAP1L1 gene expression in serum-starved HUVEC after 6 hrs by microarray analysis relative to control; how it was run: as §3
HUVEC [12] = experiment: Effect on CD14 gene expression in serum-starved HUVEC after 6 hrs by microarray analysis relative to control; how it was run: as §3
HUVEC [13] = experiment: Effect on CDK1 gene expression in serum-starved HUVEC after 6 hrs by microarray analysis relative to control; how it was run: as §1
HUVEC [14] = experiment: Effect on CTSH gene expression in serum-starved HUVEC after 6 hrs by microarray analysis relative to control; how it was run: as §4
HUVEC [15] = experiment: Effect on DLGAP5 gene expression in serum-starved HUVEC after 6 hrs by microarray analysis relative to control; how it was run: as §4
HUVEC [16] = experiment: Effect on FDPS gene expression in serum-starved HUVEC after 6 hrs by microarray analysis relative to control
How it was run: (§5)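 Serum-starved confluent HUVEC (primary, pooled from 3–5 donors, passage ≤4) treated with 2 μM test compound or DMSO vehicle (working dilutions ≤0.1% v/v) in presence of 2.5% FBS for 6 h or 24 h; total RNA hybridized to Illumina Human-HT12 arrays; background correction, vst, rsn normalization; moderated paired t-test versus DMSO, thresholds p < 0.05 and log2 fold change >|0.5|.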

HUVEC [17] = experiment: Effect on GINS2 gene expression in serum-starved HUVEC after 6 hrs by microarray analysis relative to control; how it was run: as §4
HUVEC [18] = experiment: Effect on MGARP gene expression in serum-starved HUVEC after 6 hrs by microarray analysis relative to control; how it was run: as §2
HUVEC [19] = experiment: Effect on MTSS1 gene expression in serum-starved HUVEC after 6 hrs by microarray analysis relative to control
HUVEC [20] = experiment: Effect on OIP5 gene expression in serum-starved HUVEC after 6 hrs by microarray analysis relative to control
HUVEC [21] = experiment: Effect on PLK4 gene expression in serum-starved HUVEC after 6 hrs by microarray analysis relative to control; how it was run: as §2
HUVEC [22] = experiment: Effect on TMEM154 gene expression in serum-starved HUVEC after 6 hrs by microarray analysis relative to control
HUVEC [23] = experiment: Effect on TUBB2B gene expression in serum-starved HUVEC after 6 hrs by microarray analysis relative to control
HUVEC [24] = experiment: Effect on UACA gene expression in serum-starved HUVEC after 6 hrs by microarray analysis relative to control
HUVEC [25] = experiment: Effect on VCAM1 gene expression in serum-starved HUVEC after 6 hrs by microarray analysis relative to control
HUVEC [26] = experiment: Effect on YES1 gene expression in serum-starved HUVEC after 6 hrs by microarray analysis relative to control
HUVEC [27] = experiment: Effect on CDCA8 gene expression in serum-starved HUVEC after 24 hrs by microarray analysis relative to control; how it was run: as §5
HUVEC [28] = experiment: Effect on CMTM7 gene expression in serum-starved HUVEC after 24 hrs by microarray analysis relative to control; how it was run: as §3
HUVEC [29] = experiment: Effect on CTSH gene expression in serum-starved HUVEC after 24 hrs by microarray analysis relative to control; how it was run: as §4
HUVEC [30] = experiment: Effect on CYTL1 gene expression in serum-starved HUVEC after 24 hrs by microarray analysis relative to control; how it was run: as §5
HUVEC [31] = experiment: Effect on FUCA1 gene expression in serum-starved HUVEC after 24 hrs by microarray analysis relative to control; how it was run: as §3
HUVEC [32] = experiment: Effect on KITLG gene expression in serum-starved HUVEC after 24 hrs by microarray analysis relative to control; how it was run: as §2
HUVEC [33] = experiment: Effect on SULT1C4 gene expression in serum-starved HUVEC after 24 hrs by microarray analysis relative to control
HUVEC [34] = experiment: Effect on TM7SF2 gene expression in serum-starved HUVEC after 24 hrs by microarray analysis relative to control
HUVEC [35] = experiment: Effect on MMP1 gene expression in serum-starved HUVEC after 6 hrs by microarray analysis relative to control; how it was run: as §2
HUVEC [36] = experiment: Effect on IL10 gene expression in serum-starved HUVEC after 24 hrs by microarray analysis relative to control; how it was run: as §4
HUVEC [37] = experiment: Effect on MIR181A2HG gene expression in serum-starved HUVEC after 24 hrs by microarray analysis relative to control; how it was run: as §2
HUVEC [38] = experiment: Effect on TAOK1 gene expression in serum-starved HUVEC after 24 hrs by microarray analysis relative to control

COc1ccc(Cn2nc(-c3ccccc3)c3cc(Cl)nc(N4CCNCC4)c32)cc1
fold change (FC) (HUVEC [1]): 0.0293 | log2FC (HUVEC [2]): -0.6107 | log2FC (HUVEC [3]): -0.5592 | log2FC (HUVEC [4]): -0.5699 | log2FC (HUVEC [5]): -0.6261 | log2FC (HUVEC [6]): 0.141 | log2FC (HUVEC [7]): -0.1037 | log2FC (HUVEC [8]): -0.732 | log2FC (HUVEC [9]): -0.5278 | log2FC (HUVEC [10]): 0.5417

COc1ccc(Cn2nc(-c3ccccc3)c3cc(Nc4ccc(N5CCN(C)CC5)cc4)nc(N4CCN(C)CC4)c32)cc1
fold change (FC) (HUVEC [11]): 0.0116 | fold change (FC) (HUVEC [12]): 1.7643 | log2FC (HUVEC [13]): -0.1173 | fold change (FC) (HUVEC [14]): 0.4595 | fold change (FC) (HUVEC [15]): 0.1107 | fold change (FC) (HUVEC [16]): -0.059 | log2FC (HUVEC [17]): -0.1389 | log2FC (HUVEC [18]): -0.2938 | fold change (FC) (HUVEC [19]): 0.2099 | fold change (FC) (HUVEC [20]): -0.4214 | fold change (FC) (HUVEC [21]): 0.1554 | log2FC (HUVEC [2]): -0.6156 | fold change (FC) (HUVEC [22]): 0.2897 | fold change (FC) (HUVEC [23]): 0.219 | fold change (FC) (HUVEC [24]): 0.2427 | log2FC (HUVEC [25]): 0.1271 | log2FC (HUVEC [26]): 0.3231 | fold change (FC) (HUVEC [27]): -0.8847 | log2FC (HUVEC [3]): -0.6147 | fold change (FC) (HUVEC [28]): 0.5435 | log2FC (HUVEC [29]): -0.6409 | fold change (FC) (HUVEC [30]): 0.5166 | fold change (FC) (HUVEC [31]): -1.0254 | log2FC (HUVEC [32]): 0.5605 | log2FC (HUVEC [5]): -0.8594 | log2FC (HUVEC [7]): 0.1142 | log2FC (HUVEC [8]): -0.7666 | log2FC (HUVEC [33]): 0.5208 | log2FC (HUVEC [34]): 1.5761 | log2FC (HUVEC [9]): -0.9349

COc1ccc(Cn2nc(-c3ccccc3)c3cc(Nc4ccc(N5CCN(C)CC5)cc4)nc(N4CCNCC4)c32)cc1
log2FC (HUVEC [15]): 0.2579 | log2FC (HUVEC [35]): -0.1422 | log2FC (HUVEC [6]): 0.4902 | log2FC (HUVEC [36]): 0.5464 | log2FC (HUVEC [37]): 0.5287 | log2FC (HUVEC [38]): 0.6142
